# Hits are enriched below; roughly 4.1% of the tested compounds scored in any of these assays.
# UBC13 polyUb: human UBC13 polyubiquitination inhibition; P61088; UBC13 polyubiquitin chain formation, TR-FRET; inhibition, % at 20 µM; hit rate 0.47% among 330,000; in the data active means inhibition above about 45%, passing the limit was not always enough; inconclusive means no clear call, values can overlap the other calls
# Mdm2-MdmX inh: human Mdm2/MdmX binding inhibition; O15151+Q00987; SaOS-2 split-luciferase Mdm2/MdmX complementation, luminescence; inhibition, % at 8 µM; hit rate 3% among 330,000; AID 485346;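 active means inhibition of at least 50% at 8 µM in the primary screen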
# XBP1 UPR activ: activators of adaptive arm of unfolded protein response (XBP1) | activation, % at 20 µM | CHO-XBP1 luciferase reporter, IRE1-XBP1 UPR activation, luminescence; percent of tunicamycin response, DMSO as zero | AID 463104 | hit rate 0.33% among 330,000;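 active means versus positive control, 20 µM dose yields 30% or more activation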;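 further: 100% = tunicamycin at 10 µg/mL and 0% = DMSO only wells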
#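 Material: CHO cell line with stable XBP1 luciferase reporter; schedule: 16-18 h cell attachment at 37 °C, then 6 h compound exposure; signal: glow luminescence from Steady-Glo reagent; medium: serum-containing F12 medium, 10% FBS; benchmarks: tunicamycin 10 µg/mL and vehicle-only wells; read-out: percent activation relative to tunicamycin reference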
# Apaf1 inhib: human Apaf-1 inhibition | reconstituted apoptosome caspase-3 activity, DEVD-Rh110 fluorescence | inhibition, % at 20 µM | hit rate 0.71% among 330,000 | AID 489030; active means inhibition of at least 40% at 20 µM;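 further: plate controls were DMSO wells for no effect and DEVD-CHO caspase inhibitor wells for full effect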
# Target sequence (O14727 whole entry, looked up): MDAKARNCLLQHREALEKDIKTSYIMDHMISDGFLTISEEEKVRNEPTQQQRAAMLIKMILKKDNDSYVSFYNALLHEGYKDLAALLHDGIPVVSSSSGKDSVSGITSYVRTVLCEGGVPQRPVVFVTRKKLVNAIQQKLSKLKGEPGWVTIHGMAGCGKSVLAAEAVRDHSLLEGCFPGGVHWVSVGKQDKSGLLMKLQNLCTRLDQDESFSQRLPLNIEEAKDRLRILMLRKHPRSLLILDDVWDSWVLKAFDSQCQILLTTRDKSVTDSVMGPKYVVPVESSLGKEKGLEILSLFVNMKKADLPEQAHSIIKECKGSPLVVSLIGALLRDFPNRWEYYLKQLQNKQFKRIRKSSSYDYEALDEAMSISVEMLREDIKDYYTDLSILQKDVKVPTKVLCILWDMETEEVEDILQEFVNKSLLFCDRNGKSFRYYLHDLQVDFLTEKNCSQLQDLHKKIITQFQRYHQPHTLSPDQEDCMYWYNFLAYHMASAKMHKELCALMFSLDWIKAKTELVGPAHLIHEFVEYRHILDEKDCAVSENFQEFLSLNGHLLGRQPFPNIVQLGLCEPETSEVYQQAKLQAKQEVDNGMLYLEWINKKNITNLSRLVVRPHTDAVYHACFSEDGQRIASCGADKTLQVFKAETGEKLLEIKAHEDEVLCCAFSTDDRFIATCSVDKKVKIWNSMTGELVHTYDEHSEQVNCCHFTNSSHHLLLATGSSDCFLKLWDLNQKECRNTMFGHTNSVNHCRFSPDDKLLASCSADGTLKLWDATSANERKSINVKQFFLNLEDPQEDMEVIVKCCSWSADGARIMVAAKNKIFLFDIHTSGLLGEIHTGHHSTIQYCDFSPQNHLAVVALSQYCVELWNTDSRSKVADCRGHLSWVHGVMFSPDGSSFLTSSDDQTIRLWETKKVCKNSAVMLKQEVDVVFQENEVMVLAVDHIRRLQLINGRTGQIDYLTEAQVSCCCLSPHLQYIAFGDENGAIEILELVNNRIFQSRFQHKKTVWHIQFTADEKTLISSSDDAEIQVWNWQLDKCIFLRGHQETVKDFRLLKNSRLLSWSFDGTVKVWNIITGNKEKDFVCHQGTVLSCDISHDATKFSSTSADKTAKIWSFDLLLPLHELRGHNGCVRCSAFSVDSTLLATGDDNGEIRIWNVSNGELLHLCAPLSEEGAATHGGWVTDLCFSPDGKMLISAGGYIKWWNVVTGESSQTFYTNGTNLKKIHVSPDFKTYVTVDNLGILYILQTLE
#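 Assay system – apoptosome proteins · Medium – Hepes buffer, pH 7.5 · Also added – cytochrome c with DEVD-Rh110 · Timing – 30 min compound preincubation, 50 min activation, room temperature · Detection – Rh110 fluorescence, excitation 480 nm, emission 540 nm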
# CHOP UPR activ: apoptotic UPR (CHOP) activation. activation, % at 10 µM. CHO-CHOP luciferase reporter, luminescence; percent of tunicamycin response over DMSO baseline. hit rate 0.34% among 330,000;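 active means at 10 µM dose, activation of 40% or more, normalized to positive control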;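 further: 100% = tunicamycin at 10 µg/mL and 0% = DMSO alone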
#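 Test system: CHO CHOP reporter cells. Input: 500 CHO-CHOP cells per well. Medium: F12 with 10% FBS. Technique: luciferase luminescence. Measure: percent activation relative to tunicamycin control. Dosing: 10 µM compound, 0.5% DMSO. Timing: 16-18 h cell attachment, then 6 h compound exposure, 37 °C.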
# Mdm2 MdmX conf: confirmation of human Mdm2/MdmX interaction inhibitors | shares compounds with Mdm2-MdmX inh | Mdm2-MdmX binding, luminescent assay | inhibition, % at 8 µM | hit rate 55% among 10,000 | AID 489028; in the data active means inhibition above about 40%
# FLuc counter: counter-screen for Mdm2/MdmX inhibitors: full-length luciferase; shares compounds with Mdm2-MdmX inh; SaOS-2 full-length luciferase counterscreen, luminescence; inhibition, % at 8 µM; hit rate 77% among 6,200; AID 504607;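 active means mean inhibition at 8 µM reaching about 37%, which flags the compound as non-specific, limit read from the data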;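 further: p53-null SaOS-2 cells with luciferase driven by a doxycycline-inducible promoter; compound on cells about two nights before reading with doxycycline added after day one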
# The depositor's hits bear a star; ? = inconclusive; · = not tested or not shown.
SMILES,UBC13 polyUb,Mdm2-MdmX inh,XBP1 UPR activ,Apaf1 inhib,CHOP UPR activ,Mdm2 MdmX conf,FLuc counter
CC(C)(C)C1CCC2(CC1)C(C#N)=C(SCC(=O)Nc1ccccc1)NC(=O)C2C#N (configuration not stated),-12.4,91.8*,-1.7,15.8,-2.8,75.2*,58.9*
O=C(NNC(=O)C12CC3CC(CC(C3)C1)C2)c1ccccn1,6.7,54.1*,-0.8,-19.6,9.2,54.5*,50.8*
CC1CCCCN1C(=O)c1cccc(NC2=C(Cl)C(=O)N(Cc3ccccc3)C2=O)c1 (configuration not stated),-19.8,75.9*,-5.1,18.1,3.7,28.4,·
CN1CCN(c2ccc(-c3cccc(NC(=O)COc4ccc(Cl)cc4)c3)nn2)CC1,9.5,-26.5,2.5,36.5,3.6,·,·
COc1ccc2[nH]c(=O)c(CN(CCN3CCCC3)C(=O)Nc3ccccc3Cl)cc2c1,1.6,40.1,3.2,10.1,-2.8,·,·
O=C1/C(=C/c2cccc(Cl)c2)SC(=S)N1CCC(=O)N1CCCCC1CCO (configuration not stated),-9.7,63.2*,-5.1,27.9,1.0,40.6*,39.1*
CCOC(=O)/C(C(C)=O)=C1\OC(=O)c2ccccc21,-6.1,5.0,-0.4,7.7,1.1,·,·
O=C(Nc1cccnc1)Nc1cc(Cl)cc(Cl)c1,15.3,50.2*,0.1,12.6,-0.1,6.0,·
CCOC(=O)c1sc(NC(=O)Nc2ccc(Cl)cc2)cc1C,5.1,75.2*,4.5,10.9,13.9,85.9*,54.8*
CCCCn1c(CCc2ccccc2)nc2cc3[nH]c(=O)c(C(C)C)nc3cc21,16.0,50.6*,9.9,33.6,0.2,12.0,·
COc1ccc(/C=N/NC(=O)CSCC(=O)Nc2ccccc2)cc1,5.5,-2.3,-1.6,-7.8,1.5,·,·
CCOC(=O)c1sc(NC(=O)c2ccc(Cl)s2)cc1C,-2.6,-35.4,-0.5,-9.1,5.8,·,·
COc1ccc(-c2cc3c(=O)n(CC(=O)NCc4ccccc4F)ncn3n2)cc1,-18.0,69.7*,5.0,-0.8,3.0,0.1,·
Cc1ccc2nc(-c3ccncc3)cc(-c3ccccc3)c2c1,10.4,11.0,4.6,0.4,-1.7,·,·
CCc1ccccc1NC(=O)c1ccc(CN2CCC(Cc3ccccc3)CC2)cc1,23.1,51.2*,-5.4,15.0,2.0,36.4,75.9*
COc1ccc(Oc2c(Cl)cnn(-c3ccc(C)cc3)c2=O)cc1,2.8,49.0,0.4,18.4,1.7,·,·
CCC1CCCCN1CCCNC(=O)c1cn(CC)c2ccc(S(=O)(=O)N3CCc4ccccc4C3)cc2c1=O (configuration not stated),13.9,90.4*,3.6,11.3,0.5,50.1*,55.2*
CCN(CC)S(=O)(=O)c1cc(NC(=O)C(C)OC(=O)c2[nH]c(C)c(C(C)=O)c2C)ccc1C (configuration not stated),-2.6,50.8*,-0.8,12.0,0.5,40.6*,42.7*
COc1ccc(Oc2cccc(Cl)c2CNC(=O)c2ccccc2C(=O)O)cc1,-12.5,30.4,-3.4,1.1,-2.0,·,·
O=c1[nH]cnc2c1ncn2[C@@H]1O[C@H](COS(=O)(=O)O)[C@@H](O)[C@H]1O,-1.9,-2.0,0.3,11.3,-0.8,·,·
COc1cc(C(=O)Oc2ccccc2/C=N/NC(=O)c2ccc(Cl)cc2Cl)cc(OC)c1OC,1.4,55.8*,-0.9,8.7,2.3,23.4,·
COc1ccc(-c2oc(=O)c3cc(OC)c(OC)cc3c2/C=C/c2ccc([N+](=O)[O-])cc2)cc1,-11.2,-10.4,0.2,3.8,0.9,·,·
CC(C)=CCc1c(O)cc2oc3c(CC=C(C)C)c(O)c(O)c(CC=C(C)C)c3c(=O)c2c1O,-45.6,100.1*,1.6,-8.2,8.2,42.6*,47.0*
CS(=O)(=O)c1sc(C#N)c2c1C(=O)CC(c1ccccc1)C2 (configuration not stated),-10.0,99.2*,-10.6,6.5,-10.7,99.8*,2.1
CCN(CC)CCNC(=O)c1ccc(NC(=O)C2CCN(c3ncnc4sc(C)c(C)c34)CC2)cc1,8.9,90.9*,-0.8,8.6,-1.5,61.0*,21.9
SMILES,UBC13 polyUb,Mdm2-MdmX inh,XBP1 UPR activ,Apaf1 inhib,CHOP UPR activ,Mdm2 MdmX conf,FLuc counter
COc1ccc(-c2noc(CCC(=O)Nc3ccc(C)c(C)c3)n2)cc1,13.2,-7.4,-4.3,-4.3,0.4,·,·
S=C(NCc1ccc2[nH]c3c(c2c1)CCCC3)Nc1ccccc1,7.7,70.5*,-3.3,25.9,-2.8,14.8,·
O=C(COC(=O)c1cccnc1)Nc1ccc2c(c1)OCO2,-11.6,20.0,6.4,3.0,1.3,·,·
CN(C)c1ccc(-n2cccc2/C=C/[N+](=O)[O-])cc1,-9.9,65.2*,1.1,4.9,17.3,34.2,·
CCOc1ccccc1/C=N/Nc1ccc(Cl)nn1,1.3,9.2,1.2,10.3,3.2,·,·
CCC(=O)NC(=S)Nc1cc(C(=O)O)ccc1OC,-2.0,6.8,-5.3,3.3,-2.0,·,·
COc1ccc(N[C@@H]2CCN3C(=O)c4ccccc4[C@@H]3C[C@H]2O)cc1,·,17.2,-0.2,17.3,1.3,·,·
COc1ccc(C(NC(C)=O)c2nccc3cc(OC)c(OC)cc23)cc1OC (configuration not stated),-3.0,4.5,-1.3,1.2,0.6,·,·
Cc1ccc(NC(=O)Nc2cccc([N+](=O)[O-])c2)cc1F,9.6,57.3*,9.0,1.4,9.1,44.0*,45.1*
CCOc1cc(CNc2ccc(O)cc2)cc(Br)c1OCc1ccccc1F,-3.6,9.1,4.5,16.7,0.2,·,·
O=c1c(O[C@@H]2O[C@H](CO)[C@@H](O)[C@H](O)[C@H]2O)c(-c2ccc(O)c(O)c2)oc2cc(O)cc(O)c12,4.4,51.5*,-5.7,2.1,-1.0,14.8,·
CCOc1ccc(CCNC(=O)Cn2ncn3nc(-c4ccc(OC)cc4)cc3c2=O)cc1OCC,2.1,59.1*,-4.0,3.0,0.4,10.8,·
Cc1ccc(-c2nc3c(c(=O)[nH]c(=O)n3Cc3ccccc3)n2C)s1,31.3,62.3*,-0.7,-6.2,2.5,5.8,·

# Screens (PubChem BioAssay)
